# Key:
# Sus scrofa = species on record: Sus scrofa; assay: Relaxant effect on PGF2-alpha precontracted porcine coronary arteries; assay type: functional, organism-based
# In short: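 Porcine coronary strips held at 1 g resting tension. Endothelium confirmed by 7 × 10^-9 M bradykinin relaxation after 50 mM KCl. Contraction with PGF2α (final 10^-5 M); at plateau, cumulative concentration-relaxation curves built. Relaxation expressed as % of PGF2α contraction. EC50 from the log cumulative plot, mean ± SEM (n given).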
# Phosphodiesterase 4A = target: T1, Phosphodiesterase 4A (Sus scrofa, UniProt O77823); assay: Inhibition of cAMP specific-PDE 4 from porcine aorta
# T1 sequence (O77823 whole entry): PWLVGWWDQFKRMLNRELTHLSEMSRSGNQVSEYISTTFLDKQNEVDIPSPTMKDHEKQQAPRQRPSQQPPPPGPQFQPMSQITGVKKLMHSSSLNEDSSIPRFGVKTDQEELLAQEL
# In short: (§1)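 Porcine aorta PDE isozyme, two-step radioisotopic assay with 1 µM [3H]substrate: cGMP for type I, cAMP for types II, III and IV. Compounds dissolved in DMSO, diluted in assay buffer over 10^-8 to 10^-4 M, final DMSO under 0.4% (v/v). IC50 taken from the log concentration-inhibition plot (at least three points), mean ± SEM of at least three experiments.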
# [1] = target: cGMP-dependent 3',5'-cyclic phosphodiesterase (Homo sapiens, UniProt O00408); assay: Inhibition of cGMP stimulated-PDE 2 from porcine aorta; set-up: species or system Sus scrofa; conditions: target entry is the homologue from another species; in short: as §1
# Sequence of cGMP-dependent 3',5'-cyclic phosphodiesterase (O00408 whole entry): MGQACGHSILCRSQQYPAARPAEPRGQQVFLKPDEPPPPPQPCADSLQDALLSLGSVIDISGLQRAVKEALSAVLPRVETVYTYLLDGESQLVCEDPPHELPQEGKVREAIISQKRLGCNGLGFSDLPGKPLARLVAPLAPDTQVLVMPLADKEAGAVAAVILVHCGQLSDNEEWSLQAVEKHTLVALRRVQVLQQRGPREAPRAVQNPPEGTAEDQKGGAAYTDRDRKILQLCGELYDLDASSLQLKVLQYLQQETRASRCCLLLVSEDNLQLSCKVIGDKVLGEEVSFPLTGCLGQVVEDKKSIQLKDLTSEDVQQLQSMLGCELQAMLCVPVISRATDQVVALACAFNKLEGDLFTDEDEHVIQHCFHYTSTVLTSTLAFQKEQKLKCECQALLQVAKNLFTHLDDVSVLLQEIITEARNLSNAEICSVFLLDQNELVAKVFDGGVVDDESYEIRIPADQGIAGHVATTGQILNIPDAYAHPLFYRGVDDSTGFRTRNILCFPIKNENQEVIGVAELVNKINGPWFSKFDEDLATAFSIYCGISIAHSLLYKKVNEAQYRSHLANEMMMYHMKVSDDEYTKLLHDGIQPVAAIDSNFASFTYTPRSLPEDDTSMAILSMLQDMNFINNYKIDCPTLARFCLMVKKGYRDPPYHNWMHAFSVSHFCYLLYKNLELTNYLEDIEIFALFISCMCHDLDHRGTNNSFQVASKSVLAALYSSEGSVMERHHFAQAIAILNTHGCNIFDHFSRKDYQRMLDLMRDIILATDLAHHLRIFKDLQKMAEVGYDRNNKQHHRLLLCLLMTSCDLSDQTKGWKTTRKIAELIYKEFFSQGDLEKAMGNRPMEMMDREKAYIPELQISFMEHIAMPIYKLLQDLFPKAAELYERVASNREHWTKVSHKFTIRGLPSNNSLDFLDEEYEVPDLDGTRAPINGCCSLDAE
# Phosphodiesterase 3A = target: T2, Phosphodiesterase 3A (Sus scrofa, UniProt Q9XSW7); assay: Inhibition of cGMP-inhibited PDE 3 from porcine aorta; in short: as §1
# T2 sequence (Q9XSW7 whole entry): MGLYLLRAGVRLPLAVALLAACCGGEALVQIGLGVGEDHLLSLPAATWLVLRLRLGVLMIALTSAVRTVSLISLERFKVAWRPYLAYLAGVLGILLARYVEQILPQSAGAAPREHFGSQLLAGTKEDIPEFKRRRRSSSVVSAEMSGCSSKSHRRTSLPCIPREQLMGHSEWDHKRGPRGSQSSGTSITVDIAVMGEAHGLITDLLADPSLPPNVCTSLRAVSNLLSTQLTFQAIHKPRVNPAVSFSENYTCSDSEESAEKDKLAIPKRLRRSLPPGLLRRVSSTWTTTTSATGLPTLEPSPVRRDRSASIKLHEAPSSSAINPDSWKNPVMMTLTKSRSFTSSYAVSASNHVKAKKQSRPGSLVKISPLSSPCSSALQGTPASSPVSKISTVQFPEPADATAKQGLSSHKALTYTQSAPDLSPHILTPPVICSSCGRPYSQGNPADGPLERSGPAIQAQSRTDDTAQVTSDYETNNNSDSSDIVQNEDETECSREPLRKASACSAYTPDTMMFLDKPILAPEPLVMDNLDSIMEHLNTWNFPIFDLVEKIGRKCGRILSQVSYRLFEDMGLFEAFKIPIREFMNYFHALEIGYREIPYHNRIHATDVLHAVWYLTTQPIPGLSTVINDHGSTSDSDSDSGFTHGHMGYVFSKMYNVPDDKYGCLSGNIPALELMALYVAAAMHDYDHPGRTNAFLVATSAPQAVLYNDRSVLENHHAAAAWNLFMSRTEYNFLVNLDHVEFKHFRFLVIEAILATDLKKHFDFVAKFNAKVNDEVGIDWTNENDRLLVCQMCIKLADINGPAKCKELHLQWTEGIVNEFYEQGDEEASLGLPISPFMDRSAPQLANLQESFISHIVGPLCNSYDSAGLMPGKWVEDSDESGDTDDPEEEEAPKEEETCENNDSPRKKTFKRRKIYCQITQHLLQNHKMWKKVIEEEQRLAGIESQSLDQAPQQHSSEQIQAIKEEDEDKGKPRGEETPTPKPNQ
# Phosphodiesterase 1 = Phosphodiesterase 1 (Homo sapiens, UniProt P54750+Q01064+Q14123); assay: Inhibition of Ca++ calmodulin dependent-PDE 1 from porcine aorta; assay type: protein assay, Sus scrofa; conditions: target entry is the homologue from another species; in short: as §1
Structure (SMILES),EC50 (Sus scrofa) [µM],IC50 (Phosphodiesterase 4A) [µM],IC50 [1] [µM],IC50 (Phosphodiesterase 3A) [µM],IC50 (Phosphodiesterase 1) [µM]
COc1cc2c(NCc3ccc4c(c3)OCO4)ncnc2c(OC)c1OC,2.13,,,,
CSc1ccc2ncnc(NCc3ccc4c(c3)OCO4)c2c1,0.12,> 100,> 100,> 100,> 100
COc1ccc2ncnc(NCc3ccc4c(c3)OCO4)c2c1,1.19,> 100,> 100,,> 100

# The next lines start with the values.
EC50 (Sus scrofa) [µM],IC50 (Phosphodiesterase 4A) [µM],IC50 [1] [µM],IC50 (Phosphodiesterase 3A) [µM],IC50 (Phosphodiesterase 1) [µM],Structure (SMILES)
0.19,> 100,> 100,> 100,> 100,Clc1ccc2ncnc(NCc3ccc4c(c3)OCO4)c2c1
0.3,> 100,> 100,> 100,> 100,N#Cc1ccc2ncnc(NCc3ccc4c(c3)OCO4)c2c1
1.56,> 100,> 100,> 100,> 100,Cc1ccc2ncnc(NCc3ccc4c(c3)OCO4)c2c1

# Reference: ChEMBL document CHEMBL1127847, “Cyclic GMP phosphodiesterase inhibitors. 2. Requirement of 6-substitution of quinazoline derivatives for potent and selective inhibitory activity” (J Med Chem, 1994)
